# Published values collected from several papers.
# Lines come from different studies, so protocols differ.
# Target: Receptor tyrosine-protein kinase erbB-4 (ERBB4, Homo sapiens, UniProt Q15303)
SMILES,test,setting,measurement,result
COc1c(Cl)cccc1Nc1c(-c2ccncc2OC[C@@H]2COCCO2)[nH]c2c1C(=O)NCC2,"enzyme activity, inhibitor, radiometric",1 µM,inhibition,> 80%
CN1CCN(C(=O)c2ccc(NC(=O)Nc3ccc(N(C)c4ccnc(Nc5ccc(CS(C)(=O)=O)cc5)n4)cc3)cc2)CC1,"binding, competition with immobilised ligand",1 µM,remaining binding,77%
C#Cc1cc(-c2cc(Nc3nc(N[C@@H](C)c4ccc(F)cn4)ncc3Cl)n[nH]2)ccc1C=O,"enzyme activity, inhibitor",0.2 µM,inhibition,54.3%
C#Cc1cnc(Nc2ccnc(CO)c2)nc1Nc1ccccc1S(C)(=O)=NC#N (centres unmarked),cell-free assay,1 µM,remaining signal,86%
COc1ccc2oc(-c3ccc4nc(N)oc4c3)c/c(=N\c3ccccc3NC(=O)CCN)c2c1,binding,1 µM,remaining binding,109%
C=CC(=O)N1CCC[C@@H](n2nc(-c3ccc(Oc4ccccc4)cc3)c3c(N)ncnc32)C1,"enzyme activity, inhibitor",1 µM,inhibition,100%
Cc1ccc(NC(=O)c2ccnc(C(F)(F)F)c2)cc1-c1cc(OCCO)nc(N2CCOCC2)c1,"binding, competition with immobilised ligand",1 µM,remaining binding,99%
CC#CC(=O)N1CCC[C@H]1c1nc(-c2ccc(C(=O)Nc3ccccn3)cc2)c2c(N)nccn12,"enzyme activity, inhibitor",1 µM,inhibition,96%
CCCCC(=O)Nc1ccc(-c2ccc3ncn(CCC)c(=O)c3c2)cn1,"binding, competition with immobilised ligand",0.5 µM,remaining binding,100%
C1=C/COCc2cc(ccc2OCCN2CCCC2)Nc2nccc(n2)-c2cccc(c2)COC/1,binding,0.1 µM,remaining binding,88%
N#Cc1ccc(NC(=O)Nc2ccccc2)cc1,"cell-free assay, competition with immobilised ligand",25 µM,remaining binding,100%
